# Assay results as given in the EternaBench riboswitch data.
# Test system: MS2 coat protein
# Experiment: apparent Kd, MS2 coat protein; higher = weaker binding; RNA-MaP array; FMN 200 µM where present
# Summary of the method: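 Stalled E. coli RNA polymerase transcribed each design on Illumina sequencing-chip clusters. The clusters were titrated with SNAP-549-labelled MS2 coat protein, starting at 0.7 or 1.5 nM and doubling up to 3 µM, first without ligand and then with constant ligand, in 100 mM Tris-HCl pH 7.5, 80 mM KCl, 4 mM MgCl2, BSA, DTT, yeast tRNA and Tween-20. Green signal was normalised to red-channel RNA signal and to the control-cluster median Fmax. The apparent Kd is the median of filtered binding-curve fits made for each cluster.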
# [1] = designed as: OFF switch for flavin mononucleotide, no ligand
# [2] = ligand present: flavin mononucleotide, designed as: OFF switch for flavin mononucleotide
# [3] = designed as: ON switch for flavin mononucleotide, no ligand
# [4] = ligand present: flavin mononucleotide, designed as: ON switch for flavin mononucleotide
Sequence,apparent Kd [1],apparent Kd [2],apparent Kd [3],apparent Kd [4]
CAUACAGUAGUUAGGAUAUUGCAACGUACACGGAACGAGAAGGGACAUGAGGAUCACCCAUGUAGAUUGUAAAG,0.0218 µM,0.0211 µM,–,–
CAUCAUCAAGUGAGGAUAUCGUCAAAUCAAUCAAACGAGAAGGCACAUGAGGAUCACCCAUGUCGACUCAUCAA,0.0183 µM,0.0249 µM,–,–
CAUCCACAUGAGGAUCACCCAUGUCAGGAUAUCUAUCAUAGCAUCGAAAGAUGCGGGUAGAGAAGGGACAAACC,0.0129 µM,0.0202 µM,–,–
CAUCGGAAGCAGAAGGCAUGAACGGACAUGAGGAUCACCCAUGUUGGAAACUCAUGCCCGAAAGAUGAGGAUAUGCGUCCGGGU,0.0728 µM,0.017 µM,–,–
CAUCUCCCUUUUACAUGAGGAUCACCCAUGUUUUCAUAUUGAGAGGAUAUCGUAUUUGGAAACAUCGAGAAGGCUCAUUUGUAU,–,–,0.536 µM,0.175 µM
CAUGUCCUCACAGGAUAUGCACCACUUUGUGGUGCAGAAGGGUGGUAACAUGAGGAUCACCCAUGUGGACAUGAUAUAUUUAAU,–,–,0.523 µM,0.294 µM
CAUGUCUGAGGAUAUCGUUUUUUGUACAUGAGGAUCACCCAUGUCCUAUUUUUUAUAUUACGAGAAGGCAGUGGAU,0.0364 µM,0.0222 µM,–,–
CAUUAACAUGAGGAUCACCCAUGUGAGGAUAUGAUAUUACUAGGACGGCUGUAAUCAAUCAGAAGGCACAUCUU,0.0204 µM,0.0445 µM,–,–
CAUUAAUUCAUUAUAGUAAUUAUACAGGAUAUGUAACAUGAGGAUCACCCAUGUAUUCUUGGUAAACAGAAGGGUAUUACAAGU,0.0137 µM,0.0128 µM,–,–
CCAACGUACAAUUUAGAUCUACAUGAGGAUCACCCAUGUACGGAGGAUAUCAGCUCGUUUAGAGCUGAGAAGGCCGAAUUAAUU,–,–,0.342 µM,0.0774 µM
CCAAGCUGUGUGAGGAUAUGCUGAACCUUGGUUCAGCAGAAGGCACAUGAGGAUCACCCAUGUGAAGAGCUUGG,0.0173 µM,0.0693 µM,–,–
CCAAGCUGUGUGAGGAUAUGCUGGUCGAAAGAUCAGCAGAAGGCACAUGAGGAUCACCCAUGUGAAAAGCUUGG,0.0183 µM,0.0509 µM,–,–
CCACAUGAGGAUCACCCAUGUAGGAUAAAUCACGGCUUGGCACAGGAUAUACGGAGCGACGGAUCGUAGAAGGGUGCACUCGGC,–,–,0.00837 µM,0.00607 µM
CCAGAGACAUAAGGAUAUCGAGUGGAUAACACUCGAGAAGGUAUGUGAAAACAUGAGGAUCACCCAUGUGAUCAAUACUCUGGA,–,–,0.0201 µM,0.0204 µM
CCAGAGAUAUGAGGAUAUCGAGUGGAAUACACUCGAGAAGGCAUGUGAAUACAUGAGGAUCACCCAUGUGAUCAAUACUCUGGA,–,–,0.171 µM,0.0326 µM
CCAGCGUAUGUAAGGAUAUGCUGGUCCUUGGAUCAGCAGAAGGUACAUGAGGAUCACCCAUGUGUAAUCGUUGG,0.0206 µM,0.0561 µM,–,–
CCAGCGUAUGUGAGGAUAUGCUGGUCCUUGGAUCAGCAGAAGGCACAUGAGGAUCACCCAUGUGGUGUCGUUGG,0.303 µM,0.037 µM,–,–
CCAGCGUGUGUGAGGAUAUGCUGGUCCUUGGAUCAGCAGAAGGCACAUGAGGAUCACCCAUGUGAGAACGUUGG,0.0231 µM,0.105 µM,–,–
CCAGUGCGGGUGGUAUGGCUAACAUGAGGAUCACCCAUGUUGCAGGAUAUCGGCCAGAUUGGGCGCGAGAAGGGCAACGCUGAA,0.0866 µM,0.0326 µM,–,–

Sequence,apparent Kd [1],apparent Kd [2],apparent Kd [3],apparent Kd [4]
CCAUGGCAUGUAGGAUAUGUCUGACAAAGUCAGACAGAAGGACAUGAGGAUCACCCAUGUAGGAAAUAACCACAUAAGCCAUGG,0.00632 µM,0.00586 µM,–,–
CCAUGGUGGGCAGGAUAUCGUCCAGCUUGCGGACGAGAAGGGCUAGAACAUGAGGAUCACCCAUGUGAAAAGCGGGUUGUCCAA,0.0278 µM,0.145 µM,–,–
CCAUGUUAGCAGGAUAUGCAAUUAUUCUUUUAAGCAGAAGGGCUUACAUGAGGAUCACCCAUGUAACAUUUCAU,0.0173 µM,0.0854 µM,–,–
CCCAAACUUGGGCUUGGUGGUGCAUAGGAUAUCCUUGAACAUGAGGAUCACCCAUGUACAACUGUGGAGAAGGGUGCAGGGCCU,–,–,0.372 µM,0.111 µM
CCCAAACUUGGGCUUGGUUGUGCAUAGGAUAUCCUUGGACAUGAGGAUCACCCAUGUACAACUGUGGAGAAGGGUGCAGGACCU,–,–,0.0391 µM,0.0164 µM
CCCACAUGAGGAUAUCCAUCUGGAUCAGACUAGAUCCUGAUGGAGAAGGUACAUGAGGAUCACCCAUGUGUGGG,0.301 µM,0.222 µM,–,–
CCCACGAAAGUCGAACGAUGAUGGAGAAGGAGUAUAACAUGACAUGAGGAUCACCCAUGUGCCAACUAGGAUAUCCAUCAUGGG,0.00972 µM,0.00855 µM,–,–
CCCACGAAAGUCGAACGAUGUAGGAGAAGGACAAUAACAUGACAUGAGGAUCACCCAUGUGCCAUGUAGGAUAUCCUACAUGGG,0.00786 µM,0.00778 µM,–,–
CCCACGAGCGUAGGAUAUACAUGAGGAUCACCCAUGUAGGCACAAUGUCCCAGCUAGUGACCAGUGUAGAAGGACGUGUCUGGG,0.0508 µM,0.107 µM,–,–
CCCAGCUAUGUGAGGAUAUUCACAUCGAUGGUAGUGAAGAAGGCACAUGAGGAUCACCCAUGUUGGUUGCCGAU,0.0194 µM,0.0287 µM,–,–
CCCAGUUAGGAAGGAUAUUGUACAUGAGGAUCACCCAUGUAAUAAAUGAGGAUCACGGAUGUAUACAAGAAGGUCCGGAUAGGC,0.0704 µM,0.14 µM,–,–
CCCGGCGUGUCGCUACGCCGAGAGCAGGAUAUUCCGCCGUGAUCUACAUGAGGAUCACCCAUGUGGAAGAAGGGCUACACAAAA,0.0143 µM,0.121 µM,–,–
CCCGUGUUAGGAUAUACGGCACACCCGCCAGCGGGUAUAUAGUAGAAGGAACAUGAGGAUCACCCAUGUAUAGC,0.0161 µM,0.0466 µM,–,–
CCCUCAAGCGAGGAUAUAAAUGCGCAUUCGCGGUUAGAAGGCGCUACAUGAGGAUCACCCAUGUAAUAAAAUGG,0.0682 µM,0.0864 µM,–,–
CCCUCACAUGAGGAUCACCCAUGUCAGGAUAUCUCACAUCGGCCUUAGGCCGAUGUCUAGAGAAGGGACGUAUC,0.0221 µM,0.0295 µM,–,–
CCCUCGGGAGGAUAUGGGUGUUUUUACAUGAGGAUCACCCAUGUGGAGUAACAUGUGGGUCCAGAAGGCCCAAGGG,1.4 µM,0.663 µM,–,–
CCGAAACCUCAGAAGGACCACAUGAGGAUCACCCAUGUCAAGCAAAACGGUAGGAUAUGAGGGAAAAGUCGGUGUACCCGACAG,–,–,0.00893 µM,0.00576 µM
CCGAUAAAUGGAGGAUAUGGAGCCUUAUUGGCUCCAGAAGGCUAAUAACAUGAGGAUCACCCAUGUCGGCGGUCUAAUGACCGA,–,–,0.0813 µM,0.033 µM
CCGCCCUGAGGAUAUCCACCCUCAUACAUGAGGAUCACCCAUGUUCACCCUUGGGUUCCCGGAGAAGGCAGCCUUC,0.566 µM,0.548 µM,–,–

Sequence,apparent Kd [1],apparent Kd [2],apparent Kd [3],apparent Kd [4]
CCGCUAAAUGGAGGAUAUGGAGCCUUAUUGGCUCCAGAAGGUCAAAACAUGAGGAUCACCCAUGUGCGGCGGUCUAAUGACCGA,–,–,0.186 µM,0.0502 µM
CCGCUCGAGCAGAAGGCAAUGAGGGUUAUACAUUGAGGAUAUGCUACGUACGUGGUACAUGAGGAUCACCCAUGUAGCCUAUCU,–,–,0.788 µM,0.0934 µM
CCGCUGUGAGGAUAUUAGUAGUAGUCAGAAUAGACUAUUACUGAGAAGGCACAUGAGGAUCACCCAUGUCGCGG,0.0312 µM,0.0431 µM,–,–
CCGGAAAGGAAGGAUAUGCUAGACGAAAGUCUAGCAGAAGGUCCUACAUGAGGAUCACCCAUGUGUCCUACCGG,0.0472 µM,0.0605 µM,–,–
CCGGAAAUACAGGAUAUAGGAGUCGAUAGACUCCUAGAAGGGUAUACAUGAGGAUCACCCAUGUUCCUUACCGG,0.0459 µM,0.0502 µM,–,–
CCGGAAAUGAAGGAUAUAGGAGUCGAUAGACACCUAGAAGGUCAUACAUGAGGAUCACCCAUGUGUCCUACCGG,0.0152 µM,0.031 µM,–,–
CCGGAAAUGAAGGAUAUAGGUGUCGAUAGACACCUAGAAGGUCAUACAUGAGGAUCACCCAUGUGUCCUACCGG,0.0161 µM,0.0306 µM,–,–
CCGGAAAUGGAGGAUAUAGGAGUCGAUAGACACCUAGAAGGUCAGACAUGAGGAUCACCCAUGUGUCCUACCGG,0.0172 µM,0.0218 µM,–,–
CCGGAAUCCUAGGAUAUGCUAGACGAUAGUCUAGCAGAAGGAGGAACAUGAGGAUCACCCAUGUGUCCUACCGG,0.0172 µM,0.0221 µM,–,–
CCGGAGACGGGUAGCCUGACAUGAGGAUCACCCAUGUAAUACGAGGAUAUGGAUCCUAAUUGGAUCCAGAAGGUGUCAGGCUAC,–,–,0.908 µM,0.729 µM
CCGGAGUCAGGAUAUACGAACAUGUCGCCAGAUGUCAAGGUACAUGAGGAUCACCCAUGUAGAAGGGAGGAGAA,0.0961 µM,0.0568 µM,–,–
CCGGGUUAUGUUAGGAUAUGUAGGCCGCAACCGGAACAGAAGGGACAUGAGGAUCACCCAUGUGAUAUUCCCGG,0.0233 µM,0.0307 µM,–,–
CCGGUAUAGGAGGAUAUAGGAGUCGAUAGACACCUAGAAGGCCUGACAUGAGGAUCACCCAUGUGUCCUACCGG,0.017 µM,0.02 µM,–,–
CCGUCCUGAGGAUAUCCACCCUCAUACAUGAGGAUCACCCAUGUUCACCCUUGGGUUCCCGGAGAAGGCAGUUUUC,0.243 µM,0.374 µM,–,–
CCUAAGGAGGCAGGAUAUAGUGUGGUGGCCGGGCUCCCACGGCGAGCGGCACUAGAAGGGUCGCUACAUGAGGAUCACCCAUGU,–,–,0.025 µM,0.0173 µM
CCUCCACAUGAGGAUCACCCAUGUCAGGAUAUCGUGUGUUUUUUUUCGGCCGCGCGUGCGAGAAGGGACGUCUU,0.0195 µM,0.0198 µM,–,–
CCUCGACAUGAGGAUCACCCAUGUCAGGAUAUUGUGUUUUGGGUUUUUUACCUUUAGGCAAGAAGGGAUGUGUG,0.0164 µM,0.0241 µM,–,–
CCUCUAACCUAGGAUAUAGGUAGACCUAGUCGCCUAGAAGGAGGUACAUGAGGAUCACCCAUGUAUAUUGGGCU,0.277 µM,0.127 µM,–,–
